Data: publication PMC3374645 (European Journal of Pharmaceutical Sciences, 2012)
≈ marks a conversion by molar mass, not a printed value. Read-outs that look alike come from different tables or passages of the source.

Assays:
[1] = comparison value, no reference given; cited from earlier work
[2] = 2008, cited from earlier work
[3] = Partition coefficient in octanol:water system; format: physicochemical; conditions: pH 7.0
Outline: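 Test compound (1.0 mg) was added to 4.0 mL of a 1:1 octanol:water mixture at pH 7.0 and shaken vigorously for 30 min. Phases were separated by centrifugation, passed through 0.1 µm filters and quantified by reverse-phase C18 HPLC (90% acetonitrile, 242 nm).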

[4] = Parallel artificial membrane permeability assay; format: in vitro ADME; conditions: PAMPA, pH 7.4, 4 h
[5] = Noncompartmental pharmacokinetics after oral administration; format: in vivo, Sprague–Dawley rats; conditions: rat
Outline: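 Male Sprague–Dawley rats (240–350 g, n = 5/group) were fasted overnight and gavaged with 2% (w/v) test compound in ethanol/TPGS/water. Tail-vein plasma was sampled predose and 0.25–24 h, precipitated with acetonitrile, and run on C18 HPLC at 242 nm (nimesulide internal standard; 0.05–8.00 μg/mL calibration). Per-rat SHAM analysis used log-trapezoidal AUC, with CL = Dose/AUC.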

[6] = Simultaneous three-compartment model fit of i.v. and oral data; format: in vivo, Sprague–Dawley rats; conditions: rat
Outline: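 Pooled i.v. (5.0 mg/kg) and oral (20, 40, 60 mg/kg gavage) rat plasma data were fitted simultaneously by generalized least squares with variance error models. The structural model had three compartments with combined zero-order/Michaelis–Menten limited systemic uptake. Models were discriminated by goodness-of-fit plots, residuals, SE, CV%, CI95% and lowest AIC.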

[7] = Saturation solubility, shake-flask in buffers, HPLC; format: physicochemical
Outline: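 Shake-flask method: excess test compound was placed in 1.0 mL citrate, HEPES or phosphate buffer at pH 2.0–8.0 and shaken 24 h at 25.0 ± 0.1 °C, 1500 rpm. Suspensions then stood unshaken overnight before centrifugation. Supernatants were filtered (0.1 µm) and measured by reverse-phase C18 HPLC at 242 nm.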

[8] = Three-compartment model fit after i.v. administration; format: in vivo, Sprague–Dawley rats; conditions: rat, i.v. 5.0 mg/kg
Outline: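 Rats received a tail-vein injection of 5.0 mg/kg in ethanol/TPGS/water vehicle. Plasma was taken from 0.017 to 24 h and assayed by HPLC. Concentration–time data were fitted by generalized least squares to three-compartment mass-balance differential equations, seeded with noncompartmental estimates. Parameters are reported with CV%; Vss was taken as the sum of the compartment volumes.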

Caco-2 monolayers = experiment: Bidirectional permeability in Caco-2 monolayers; format: in vitro ADME

In the case of `c1ccc2c(Cc3c[nH]c4ccccc34)c[nH]c2c1` [DIM, 3,3′-diindolylmethane], the “Log K0/w” value [1] is given as “≈ 4.0”, the Cmax ([2]; single 100 mg dose ref Reed et al.) is given as 32 ng/mL and the Cmax ([2]; single 200 mg dose ref Reed et al.) is given as 104 ng/mL. For the same molecule, the Cmax ([2]; single 300 mg dose ref Reed et al.) was 108 ng/mL.

For `c1ccc(-c2ccc(C(c3c[nH]c4ccccc34)c3c[nH]c4ccccc34)cc2)cc1` [DIM-P, DIM-C-pPhC6H5], the “experimental Log K0/w” value [3] was 6.79 ± 0.12 and ≈ 7.0, the “donor-to-receptor apparent permeability (Papp)” value ([4]; stirred water layer) was 2.69 ± 0.08 × 10^−6 cm/s and the “donor-to-receptor apparent permeability (Papp)” value ([4]; unstirred water layer) was 0.58 ± 0.07 × 10^−6 cm/s. The “AUC0–24h /Dose” value ([5]; oral 20 mg/kg) was 2.28 ± 0.46 (min/L) *10^−3, the “AUMC0–24h” value ([5]; oral 20 mg/kg) was 250.45 ± 62.42 μg × min^2/mL and the “AUMC0–24h/Dose” value ([5]; oral 20 mg/kg) was 0.012 ± 0.003 min^2/mL. For the same molecule, the CL ([5]; oral 20 mg/kg) was 0.8652 ± 0.0648 mL/min/kg, the Cmax ([5]; oral 20 mg/kg) was 7210 ± 1190 ng/mL and the Cmax/dose ([5]; oral 20 mg/kg) was 0.36 ± 0.06. For the same molecule, the “FBIO (absolute bioavailability)” value ([5]; oral 20 mg/kg) was 0.13 ± 0.03, the MRT ([5]; oral 20 mg/kg) was 5.47 ± 0.64 h and the “Terminal t1/2” value ([5]; oral 20 mg/kg) was 6.91 ± 3.84 h. For the same molecule, the Vss ([5]; oral 20 mg/kg) was 0.49979 ± 0.223605 L/kg, the “time of maximum plasma level” value ([5]; oral 20 mg/kg) was 2 h and the “AUMC0–24h” value ([5]; oral 40 mg/kg) was 548.85 ± 207.09 μg × min^2/mL. The “AUMC0–24h/Dose” value ([5]; oral 40 mg/kg) was 0.014 ± 0.005 min^2/mL, the CL ([5]; oral 40 mg/kg) was 0.8315 ± 0.0753 mL/min/kg and the Cmax ([5]; oral 40 mg/kg) was 11270 ± 1040 ng/mL. The Cmax/dose ([5]; oral 40 mg/kg) was 0.28 ± 0.03, the “FBIO (absolute bioavailability)” value ([5]; oral 40 mg/kg) was 0.12 ± 0.03 and the MRT ([5]; oral 40 mg/kg) was 6.29 ± 1.14 h. For the same molecule, the “Terminal t1/2” value ([5]; oral 40 mg/kg) was 7.86 ± 3.12 h, the Vss ([5]; oral 40 mg/kg) was 0.54861 ± 0.16478 L/kg and the “time of maximum plasma level” value ([5]; oral 40 mg/kg) was 2 h. For the same molecule, the “AUC0–24h /Dose” value ([5]; oral 60 mg/kg) was 2.32 ± 0.46 (min/L) *10^−3, the “AUMC0–24h” value ([5]; oral 60 mg/kg) was 912.16 ± 299.02 μg × min^2/mL and the “AUMC0–24h/Dose” value ([5]; oral 60 mg/kg) was 0.015 ± 0.005 min^2/mL. The CL ([5]; oral 60 mg/kg) was 0.8397 ± 0.0582 mL/min/kg, the Cmax ([5]; oral 60 mg/kg) was 17860 ± 1620 ng/mL and the Cmax/dose ([5]; oral 60 mg/kg) was 0.30 ± 0.03. The “FBIO (absolute bioavailability)” value ([5]; oral 60 mg/kg) was 0.13 ± 0.03, the MRT ([5]; oral 60 mg/kg) was 6.43 ± 0.81 h and the “Terminal t1/2” value ([5]; oral 60 mg/kg) was 7.60 ± 2.34 h. The Vss ([5]; oral 60 mg/kg) was 0.54239 ± 0.12804 L/kg, the “time of maximum plasma level” value ([5]; oral 60 mg/kg) was 3 h and the absolute bioavailability ([5]; oral, as stated in abstract) was 0.13 ± 0.06. The “zero-order absorption site access rate” value ([6]; oral 20 mg/kg) was 14 mg/h/kg, the “zero-order absorption site access rate” value ([6]; oral 40 mg/kg) was 28 mg/h/kg and the “zero-order absorption site access rate” value ([6]; oral 60 mg/kg) was 42 mg/h/kg. For the same molecule, the CLC ([6]; simultaneous fit i.v. 5.0 and oral 20, 40, 60 mg/kg) was 0.77 mL/min/kg, the “Abmax (maximum absorption rate at saturation)” value ([6]; simultaneous fit i.v. and oral) was 60.65 µg/min/kg and the CLd1 ([6]; simultaneous fit i.v. and oral) was 0.606 mL/min/kg. The CLd2 ([6]; simultaneous fit i.v. and oral) was 0.319 mL/min/kg, the FBIO ([6]; simultaneous fit i.v. and oral) was 0.126 and the “SD50 (amount of drug at the absorption site at 50% saturation)” value ([6]; simultaneous fit i.v. and oral) was 8.6797 mg/kg. For the same molecule, the “Tsite (time required for drug to reach absorption site)” value ([6]; simultaneous fit i.v. and oral) was 85.20 min, the V1 ([6]; simultaneous fit i.v. and oral) was 0.64606 L/kg and the V2 ([6]; simultaneous fit i.v. and oral) was 0.0285 L/kg. The VC ([6]; simultaneous fit i.v. and oral) was 0.0139 L/kg, the aqueous solubility ([7]; pH 2.0, 25 °C, 24 h shake-flask) was 0.28 ± 0.03 µg/mL (≈ 0.703 µM) and the maximum aqueous solubility ([7]; pH 8.0, 25 °C, 24 h shake-flask) was 0.73 ± 0.09 µg/mL. For the same molecule, the overall solubility ([7]; pH range 2–8) was “less than 1.0 μg/mL”, the apparent distributional phase [8] was less than 2 h and the VSS ([8]; secondary parameter) was 0.68285 L/kg. The t1/2 ([8]; secondary parameter) was 10.653 h, the CLC ([8]; three compartment model) was 0.74 mL/min/kg and the CLd1 ([8]; three compartment model) was 0.56 mL/min/kg. It also gave a CLd2 ([8]; three compartment model) of 0.29 mL/min/kg, a V1 ([8]; three compartment model) of 0.64098 L/kg and a V2 ([8]; three compartment model) of 0.02822 L/kg. For the same molecule, the VC ([8]; three compartment model) was 0.01365 L/kg, the “Peff A–B” value (Caco-2 monolayers; Caco-2, apical pH 5) was 0.34 ± 0.06 × 10^−6 cm/s and the “Peff B–A” value (Caco-2 monolayers; Caco-2, apical pH 5) was 0.53 ± 0.08 × 10^−6 cm/s. For the same molecule, the “Peff A–B” value (Caco-2 monolayers; Caco-2, apical pH 5.8) was 0.33 ± 0.07 × 10^−6 cm/s, the “Peff B–A” value (Caco-2 monolayers; Caco-2, apical pH 5.8) was 0.50 ± 0.06 × 10^−6 cm/s and the “Peff A–B” value (Caco-2 monolayers; Caco-2, apical pH 6.8) was 0.35 ± 0.06 × 10^−6 cm/s. The “Peff B–A” value (Caco-2 monolayers; Caco-2, apical pH 6.8) was 0.52 ± 0.07 × 10^−6 cm/s, the “average Peff, B–A” value (Caco-2 monolayers; Caco-2, basolateral to apical, average) was 0.51 ± 0.09 × 10^−6 cm/s and the “absorptive (A–B) versus secretive (B–A) transport” value (Caco-2 monolayers; bidirectional Caco-2, no active efflux) was “nearly unity”. For the same molecule, the “Biopharmaceutics Classification System (BCS) class” value (Caco-2 monolayers; from low solubility and low permeability) was “Class IV”.

In the case of Lucifer Yellow [reference compound], the “mean permeability of paracellular control” value (Caco-2 monolayers; Caco-2 monolayer integrity control) is reported as less than 0.15 ×10⁻⁶ cm/s.
